Assay results published in ChEMBL document CHEMBL1136457, “MexAB-OprM-specific efflux pump inhibitors in Pseudomonas aeruginosa. Part 1: discovery and early strategies for lead optimization” (2003).

Experiments:
Type in all cases: functional
[1] = test system: Pseudomonas aeruginosa; test: Minimum Potentiation Concentration of EPI required to achieve an 8-fold reduction in antibiotic MIC of AZT against MexAB-OprM pump system in Pseudomonas aeruginosa with 10% horse serum
Outline: (§1)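 Broth microdilution in Mueller–Hinton broth, P. aeruginosa PAM1723, starting inoculum 10^6 CFU/mL, 18 h at 37 °C; run with and without 10% horse serum. Aztreonam MIC read by visual growth; MPC8 taken as lowest inhibitor concentration giving 8-fold reduction of aztreonam MIC.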

[2] = test system: Pseudomonas aeruginosa; test: Minimum Potentiation Concentration of EPI required to achieve an 8-fold reduction in antibiotic MIC of AZT against MexAB-OprM pump system in Pseudomonas aeruginosa without horse serum; outline: as §1
[3] = Ratio of potentiation of aztreonam (AZT) with 10% horse serum to without serum
Outline: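 Ratio of aztreonam MPC8 with 10% horse serum to MPC8 without serum, both from Mueller–Hinton broth microdilution against PAM1723 (10^6 CFU/mL, 18 h, 37 °C, visual growth read-out).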

[4] = test system: Pseudomonas aeruginosa; test: Minimum Potentiation Concentration of EPI required to achieve an 8-fold reduction in antibiotic MIC of levofloxacin against MexABOprMover-expressing strain of Pseudomonas aeruginosa
Outline: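 P. aeruginosa PAM1723 in Mueller–Hinton broth, broth microdilution per NCCLS M7-A4, starting inoculum 10^6 CFU/mL, inhibitor titrated with levofloxacin; 18 h at 37 °C. Levofloxacin MIC read at 70% growth inhibition by OD 595 nm. Value is the inhibitor concentration giving an 8-fold drop in levofloxacin MIC, measured without serum.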

CC(C)c1csc(/C=C/c2cccc(NC(=O)Cc3ccccc3C(=O)O)n2)n1
MPC8 [1]: 80 µg/mL
MPC8 [2]: 20 µg/mL
Ratio [3]: 4
MPC8 [4]: >80 µg/mL

CCC(C)(C(N)=O)c1csc(/C=C/c2cccc(NC(=O)Cc3ccccc3C(=O)O)c2)n1 (configuration not stated)
MPC8 [1]: 40 µg/mL
MPC8 [2]: 20 µg/mL
Ratio [3]: 2
MPC8 [4]: 80 µg/mL

CC(C)c1csc(CCc2ccnc(NC(=O)Cc3ccccc3C(=O)O)c2)n1
MPC8 [1]: 10 µg/mL
MPC8 [2]: 5 µg/mL
Ratio [3]: 2
MPC8 [4]: 2.5 µg/mL

CC(C)c1csc(/C=C/c2cccc(NC(=O)C(O)c3ccccc3C(=O)O)c2)n1 (configuration not stated)
MPC8 [1]: 40 µg/mL
MPC8 [2]: 2.5 µg/mL
Ratio [3]: 16

CC(C)c1csc(/C=C/c2cncc(NC(=O)Cc3ccccc3C(=O)O)c2)n1
MPC8 [1]: 10 µg/mL
MPC8 [2]: 5 µg/mL
Ratio [3]: 2
MPC8 [4]: 2.5 µg/mL

O=C(Cc1ccccc1C(=O)O)Nc1cccc(/C=C/c2nc(-c3ccccc3)cs2)c1
MPC8 [1]: 40 µg/mL
MPC8 [2]: 1.25 µg/mL
Ratio [3]: 32

O=C(Cc1ccccc1C(=O)O)Nc1cccc(/C=C/c2nc(C(F)(F)C(F)(F)F)cs2)c1
MPC8 [1]: 80 µg/mL
MPC8 [2]: 2.5 µg/mL
Ratio [3]: 32

CC(C)(C)c1csc(/C=C/c2cccc(NC(=O)Cc3ccccc3C(=O)O)c2)n1
MPC8 [1]: 20 µg/mL
MPC8 [2]: <=0.63 ug ml-1
Ratio [3]: > 32
MPC8 [4]: 0.63 µg/mL

CC(C)c1csc(/C=C/c2cccc(NC(=O)[C@@H]3OC(C)(C)O[C@H]3C(=O)O)c2)n1
MPC8 [1]: 40 µg/mL
MPC8 [2]: 20 µg/mL
Ratio [3]: 2

CC(C)c1csc(/C=C/c2ccnc(NC(=O)Cc3ccccc3C(=O)O)c2)n1
MPC8 [1]: 10 µg/mL
MPC8 [2]: >10 µg/mL
MPC8 [4]: 0.31 µg/mL

CC(C)c1csc(/C=C/c2cccc(NC(=O)[C@H]3OC(C)(C)O[C@@H]3C(=O)O)c2)n1
MPC8 [1]: 20 µg/mL
MPC8 [2]: 5 µg/mL
Ratio [3]: 4

CC(C)(C)c1csc(/C=C/c2cccc(NC(=O)Cc3ncccc3C(=O)O)c2)n1
MPC8 [1]: 20 µg/mL
MPC8 [2]: 2.5 µg/mL
Ratio [3]: 8
MPC8 [4]: 1.25 µg/mL

CC(C)c1csc(COc2ccnc(NC(=O)Cc3ccccc3C(=O)O)c2)n1
MPC8 [1]: 5 µg/mL
MPC8 [2]: 2.5 µg/mL
Ratio [3]: 2

CC(C)c1csc(/C=C/c2cccc(NC(=O)Cc3ccccc3C(=O)O)c2)n1
MPC8 [1]: 10 µg/mL
MPC8 [2]: <=0.63 ug ml-1
Ratio [3]: > 16

COC(C(=O)Nc1cccc(/C=C/c2nc(C(C)C)cs2)c1)c1ccccc1C(=O)O (configuration not stated)
MPC8 [1]: 160 µg/mL
MPC8 [2]: 20 µg/mL
Ratio [3]: 8
MPC8 [4]: 10 µg/mL
